Source: ChEMBL document CHEMBL1156339, “A virtual screening hit reveals new possibilities for developing group III metabotropic glutamate receptor agonists” (J Med Chem, 2010)
Calls of active or inactive are those of the source. The calls are words filed in the database; no cut-off is given here.

The molecules below were run against T1, Metabotropic glutamate receptor 4 (Rattus norvegicus, UniProt P31423) (assay: Agonist activity at rat mGlu4 receptor expressed in HEK293 cells co-transfected with G-protein alpha and EAAC1 assessed as increase in intracellular inositol phosphate accumulation after 1 hr by scintillation counting).
T1 sequence (P31423 whole entry): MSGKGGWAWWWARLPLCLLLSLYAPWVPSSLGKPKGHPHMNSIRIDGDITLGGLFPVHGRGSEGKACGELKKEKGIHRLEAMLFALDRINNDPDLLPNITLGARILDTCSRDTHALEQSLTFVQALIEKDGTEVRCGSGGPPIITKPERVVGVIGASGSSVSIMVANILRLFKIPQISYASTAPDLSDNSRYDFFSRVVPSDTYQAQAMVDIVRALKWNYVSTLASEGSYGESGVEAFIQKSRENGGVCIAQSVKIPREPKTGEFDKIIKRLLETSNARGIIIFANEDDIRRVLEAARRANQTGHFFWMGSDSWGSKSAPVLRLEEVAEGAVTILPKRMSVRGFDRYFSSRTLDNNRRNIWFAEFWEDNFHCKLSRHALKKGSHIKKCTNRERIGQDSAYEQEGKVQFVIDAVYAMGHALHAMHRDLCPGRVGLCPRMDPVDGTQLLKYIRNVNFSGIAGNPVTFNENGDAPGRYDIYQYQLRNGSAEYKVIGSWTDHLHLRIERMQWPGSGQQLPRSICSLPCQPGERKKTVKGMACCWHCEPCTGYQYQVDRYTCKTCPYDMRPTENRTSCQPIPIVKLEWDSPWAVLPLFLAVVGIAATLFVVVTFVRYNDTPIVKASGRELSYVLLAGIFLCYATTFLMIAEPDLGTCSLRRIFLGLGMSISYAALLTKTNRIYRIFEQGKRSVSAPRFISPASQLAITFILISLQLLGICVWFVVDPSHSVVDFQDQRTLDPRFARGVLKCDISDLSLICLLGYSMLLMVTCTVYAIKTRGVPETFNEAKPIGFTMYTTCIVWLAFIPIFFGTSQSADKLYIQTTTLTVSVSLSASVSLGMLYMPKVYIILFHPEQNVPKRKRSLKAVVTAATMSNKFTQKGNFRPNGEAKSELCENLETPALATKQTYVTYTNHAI
Assay type: functional, cell-based
Summary of the method: (§1)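 Rat receptor, chimeric G-protein alpha subunit and EAAC1 electroporated into HEK293 cells and grown 24 h in polyornithine-coated plates in glutamate/glutamine-free medium. Labelled overnight with 3H-myoinositol from 6 h post-transfection. Ambient glutamate degraded with glutamate-pyruvate transaminase, then agonist applied 30 min. Lysis 1 h in cold 0.1 M formic acid. 3H-IP isolated on Dowex and counted. IP normalised to IP plus membrane radioactivity, triplicate; mean ± SEM of n experiments.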

Row | EC50 [µM] | Structure (SMILES)
1 | 114 | N[C@@H](CCP(=O)(O)C(CC(=O)O)CC(=O)O)C(=O)O
2 | 17 | N[C@H](CCP(=O)(O)CCC(=O)O)C(=O)O

The molecules below were run against T2, Metabotropic glutamate receptor 6 (Rattus norvegicus, UniProt P35349) (assay: Agonist activity at rat mGlu6 receptor expressed in HEK293 cells co-transfected with G-protein alpha and EAAC1 assessed as increase in intracellular inositol phosphate accumulation after 1 hr by scintillation counting).
T2 sequence (P35349 whole entry): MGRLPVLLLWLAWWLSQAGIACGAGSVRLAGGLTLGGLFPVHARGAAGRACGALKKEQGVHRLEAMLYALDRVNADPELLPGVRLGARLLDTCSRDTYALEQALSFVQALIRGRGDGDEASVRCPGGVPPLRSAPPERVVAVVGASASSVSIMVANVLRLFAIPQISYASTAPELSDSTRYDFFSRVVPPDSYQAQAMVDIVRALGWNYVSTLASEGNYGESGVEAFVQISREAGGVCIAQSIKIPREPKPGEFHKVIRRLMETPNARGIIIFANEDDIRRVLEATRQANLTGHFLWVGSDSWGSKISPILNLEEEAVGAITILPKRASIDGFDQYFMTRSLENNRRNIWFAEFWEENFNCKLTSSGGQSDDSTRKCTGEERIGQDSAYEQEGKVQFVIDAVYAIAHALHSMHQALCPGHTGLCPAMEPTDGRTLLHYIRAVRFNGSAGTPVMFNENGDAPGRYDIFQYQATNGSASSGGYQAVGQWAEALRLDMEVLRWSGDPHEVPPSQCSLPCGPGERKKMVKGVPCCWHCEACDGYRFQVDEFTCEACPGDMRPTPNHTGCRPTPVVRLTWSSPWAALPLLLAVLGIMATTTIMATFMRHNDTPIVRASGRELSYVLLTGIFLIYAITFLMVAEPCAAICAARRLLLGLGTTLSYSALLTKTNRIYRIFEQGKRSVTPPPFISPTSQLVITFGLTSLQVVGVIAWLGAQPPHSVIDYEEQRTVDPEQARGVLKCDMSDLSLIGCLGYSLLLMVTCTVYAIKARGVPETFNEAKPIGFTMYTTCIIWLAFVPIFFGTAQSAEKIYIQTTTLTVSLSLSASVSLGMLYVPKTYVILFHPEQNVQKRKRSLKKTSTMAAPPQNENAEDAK
Assay type: functional, cell-based
Summary of the method: as §1

Row | Structure (SMILES) | EC50 [µM]
3 | N[C@@H](CCP(=O)(O)CCC(=O)O)C(=O)O | 31
4 | N[C@H](CCP(=O)(O)CCC(=O)O)C(=O)O | 99

Each molecule was assayed against Metabotropic glutamate receptor 4 (Rattus norvegicus) (UniProt P31423) (assay: (§2) Agonist activity at rat mGlu4 receptor expressed in HEK293 cells co-transfected with G-protein alpha and EAAC1 assessed as increase in intracellular calcium level after 1 hr by fluorescence microplate reader).
Chain of Metabotropic glutamate receptor 4 (Rattus norvegicus) (P31423 whole entry): as the sequence (P31423 whole entry) above
Assay type: functional, cell-based
Summary of the method: (§3)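 HEK293 cells electroporated with rat receptor plus chimeric G-protein alpha subunit and EAAC1, grown 24 h in polyornithine-coated plates in glutamate/glutamine-free medium. Cells loaded 1 h at 37 °C with Fluo-4 AM in HBSS with 2.5 mM probenecid, washed. Agonist added after 20 s of recording. Fluorescence read at ex 485/em 525 nm over a concentration range, triplicate points. EC50 given as mean ± SEM of n experiments.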

Row | Activity | Structure (SMILES)
5 | inactive | N[C@@H](CCCP(=O)(O)CCC(=O)O)C(=O)O

The molecules below were run against T1, Metabotropic glutamate receptor 4 (assay: as §2).
Assay type: functional, cell-based
Summary of the method: as §3

Row | Structure (SMILES) | EC50 [µM]
6 | N[C@@H](CCP(=O)(O)CCC(=O)O)C(=O)O | 6.15
7 | N[C@@H](CCC[PH](=O)O)C(=O)O | 209
8 | N[C@@H](CCP(=O)(O)C(O)C(=O)O)C(=O)O (some centres undefined) | 7.2
9 | N[C@@H](CCP(=O)(O)C1COC(=O)C1)C(=O)O (some centres undefined) | 141
10 | N[C@@H](CCP(=O)(O)CC(CCO)C(=O)O)C(=O)O (some centres undefined) | 20
11 | N[C@@H](CCP(=O)(O)CC1CCOC1=O)C(=O)O (some centres undefined) | 123

What follows are molecules tested against T3, Metabotropic glutamate receptor 8 (Rattus norvegicus, UniProt P70579) (assay: Agonist activity at rat mGlu8 receptor expressed in HEK293 cells co-transfected with G-protein alpha and EAAC1 assessed as increase in intracellular inositol phosphate accumulation after 1 hr by scintillation counting).
T3 sequence (P70579 whole entry): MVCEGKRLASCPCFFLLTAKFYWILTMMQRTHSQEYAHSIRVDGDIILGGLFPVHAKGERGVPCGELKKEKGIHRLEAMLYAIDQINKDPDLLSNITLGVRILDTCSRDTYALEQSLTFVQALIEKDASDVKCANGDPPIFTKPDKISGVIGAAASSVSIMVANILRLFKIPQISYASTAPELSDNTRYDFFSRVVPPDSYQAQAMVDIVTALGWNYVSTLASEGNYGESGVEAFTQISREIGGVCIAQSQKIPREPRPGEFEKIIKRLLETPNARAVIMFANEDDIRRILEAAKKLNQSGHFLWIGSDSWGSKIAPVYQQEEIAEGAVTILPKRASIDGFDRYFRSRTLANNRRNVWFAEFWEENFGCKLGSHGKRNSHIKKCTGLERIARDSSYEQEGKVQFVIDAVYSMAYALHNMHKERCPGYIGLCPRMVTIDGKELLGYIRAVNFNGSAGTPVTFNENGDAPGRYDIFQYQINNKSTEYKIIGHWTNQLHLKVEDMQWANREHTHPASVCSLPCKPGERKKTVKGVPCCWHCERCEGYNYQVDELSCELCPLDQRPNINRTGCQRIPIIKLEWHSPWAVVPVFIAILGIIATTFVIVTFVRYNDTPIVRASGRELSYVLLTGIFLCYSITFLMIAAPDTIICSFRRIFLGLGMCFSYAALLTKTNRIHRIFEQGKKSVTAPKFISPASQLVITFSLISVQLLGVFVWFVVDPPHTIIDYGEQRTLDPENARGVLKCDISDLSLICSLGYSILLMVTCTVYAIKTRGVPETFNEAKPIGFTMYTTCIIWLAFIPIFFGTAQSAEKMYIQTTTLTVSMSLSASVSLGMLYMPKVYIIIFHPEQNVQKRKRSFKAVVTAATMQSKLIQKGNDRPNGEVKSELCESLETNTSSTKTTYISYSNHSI
Assay type: functional, cell-based
Summary of the method: as §1

Row | Structure (SMILES) | EC50 [µM]
12 | N[C@@H](CCP(=O)(O)CCC(=O)O)C(=O)O | 7.8
13 | N[C@H](CCP(=O)(O)CCC(=O)O)C(=O)O | 58

What follows are molecules tested against Metabotropic glutamate receptor 8 (Rattus norvegicus) (UniProt P70579) (assay: (§4) Agonist activity at rat mGlu8 receptor expressed in HEK293 cells co-transfected with G-protein alpha and EAAC1 assessed as increase in intracellular calcium level after 1 hr by fluorescence microplate reader).
Chain of Metabotropic glutamate receptor 8 (Rattus norvegicus) (P70579 whole entry): as above
Assay type: functional, cell-based
Summary of the method: as §3

Row | Activity | Structure (SMILES)
14 | inactive | N[C@@H](CCCP(=O)(O)CCC(=O)O)C(=O)O

What follows are molecules tested against T3, Metabotropic glutamate receptor 8 (assay: as §4).
Assay type: functional, cell-based
Summary of the method: as §3

Row | Structure (SMILES) | EC50 [µM]
15 | N[C@@H](CCP(=O)(O)CCC(=O)O)C(=O)O | 6.6
16 | N[C@@H](CCC[PH](=O)O)C(=O)O | 73
17 | N[C@@H](CCP(=O)(O)C(O)C(=O)O)C(=O)O (some centres undefined) | 2.9
18 | N[C@@H](CCP(=O)(O)C1COC(=O)C1)C(=O)O (some centres undefined) | > 100
19 | N[C@@H](CCP(=O)(O)CC(CCO)C(=O)O)C(=O)O (some centres undefined) | 76
20 | N[C@@H](CCP(=O)(O)CC1CCOC1=O)C(=O)O (some centres undefined) | > 100

What follows are molecules tested against Metabotropic glutamate receptor 1 (Rattus norvegicus) (UniProt P23385) (assay: Agonist activity at rat mGlu1 receptor expressed in HEK293 cells).
Assay type: functional, cell-based
Summary of the method: (§5)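 Receptor transiently electroporated into HEK293 cells (DMEM, 10% FCS, penicillin/streptomycin) with EAAC1 transporter, plated in 96-well plates; tested for agonist or antagonist activity coupled to PLC, read out by IP or Fluo-4 Ca2+ assays.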

Row | Structure (SMILES) | Activity
21 | N[C@@H](CCP(=O)(O)CCC(=O)O)C(=O)O | inactive

These molecules were tested against T2, Metabotropic glutamate receptor 6 (assay: Agonist activity at rat mGlu6 receptor expressed in HEK293 cells co-transfected with G-protein alpha and EAAC1 assessed as increase in intracellular calcium level after 1 hr by fluorescence microplate reader).
Assay type: functional, cell-based
Summary of the method: as §3

Row | Structure (SMILES) | EC50 [µM]
22 | N[C@@H](CCP(=O)(O)CCC(=O)O)C(=O)O | 6.7

The molecules below were run against Metabotropic glutamate receptor 2 (Rattus norvegicus, UniProt P31421) (assay: Agonist activity at rat mGlu2 receptor expressed in HEK293 cells assessed as increase in intracellular calcium level after 1 hr by fluorescence microplate reader).
Assay type: functional, cell-based
Summary of the method: as §3

Row | EC50 [µM] | Structure (SMILES)
23 | 0.045 | N[C@H](C(=O)O)C1[C@@H](C(=O)O)[C@@H]1C(=O)O (some centres undefined)

These molecules were tested against Metabotropic glutamate receptor 5 (Rattus norvegicus) (UniProt P31424) (assay: Agonist activity at rat mGlu5 receptor expressed in HEK293 cells).
Chain of Metabotropic glutamate receptor 5 (Rattus norvegicus) (P31424 21-1203 limits assumed): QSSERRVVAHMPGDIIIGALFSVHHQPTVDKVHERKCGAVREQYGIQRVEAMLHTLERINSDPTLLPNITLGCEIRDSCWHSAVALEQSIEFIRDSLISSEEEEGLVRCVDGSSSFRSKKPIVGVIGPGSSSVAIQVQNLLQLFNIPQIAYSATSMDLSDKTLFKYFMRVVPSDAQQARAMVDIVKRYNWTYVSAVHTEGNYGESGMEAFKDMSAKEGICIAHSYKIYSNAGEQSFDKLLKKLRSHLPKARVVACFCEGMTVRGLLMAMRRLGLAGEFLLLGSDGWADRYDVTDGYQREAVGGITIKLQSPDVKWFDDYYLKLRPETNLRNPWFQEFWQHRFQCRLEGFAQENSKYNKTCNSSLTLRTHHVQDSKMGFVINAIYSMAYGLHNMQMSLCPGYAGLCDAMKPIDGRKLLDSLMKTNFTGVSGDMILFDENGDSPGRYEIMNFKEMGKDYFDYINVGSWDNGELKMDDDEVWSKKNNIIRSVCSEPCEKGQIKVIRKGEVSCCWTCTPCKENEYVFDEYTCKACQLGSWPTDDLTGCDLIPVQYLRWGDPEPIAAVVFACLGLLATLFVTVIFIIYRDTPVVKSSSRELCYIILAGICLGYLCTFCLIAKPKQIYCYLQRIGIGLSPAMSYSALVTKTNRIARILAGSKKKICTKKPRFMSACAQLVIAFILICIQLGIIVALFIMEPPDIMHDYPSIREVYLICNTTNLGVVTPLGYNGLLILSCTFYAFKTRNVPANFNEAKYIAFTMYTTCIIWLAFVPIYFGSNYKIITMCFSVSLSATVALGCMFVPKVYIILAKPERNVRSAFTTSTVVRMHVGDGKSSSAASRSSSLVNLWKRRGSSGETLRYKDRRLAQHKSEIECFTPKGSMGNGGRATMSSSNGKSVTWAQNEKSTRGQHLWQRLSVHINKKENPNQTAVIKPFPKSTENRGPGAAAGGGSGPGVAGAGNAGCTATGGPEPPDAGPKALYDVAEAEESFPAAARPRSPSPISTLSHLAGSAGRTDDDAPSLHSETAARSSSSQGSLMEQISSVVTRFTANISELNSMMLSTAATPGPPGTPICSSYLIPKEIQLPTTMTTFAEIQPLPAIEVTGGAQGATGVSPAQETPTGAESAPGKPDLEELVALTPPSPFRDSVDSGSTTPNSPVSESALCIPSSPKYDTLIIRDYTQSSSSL
Assay type: functional, cell-based
Summary of the method: as §5

Row | Structure (SMILES) | Activity
24 | N[C@@H](CCP(=O)(O)CCC(=O)O)C(=O)O | inactive

The molecules below were run against Metabotropic glutamate receptor 7 (Rattus norvegicus, UniProt P35400) (assay: Agonist activity at rat mGlu7 receptor expressed in HEK293 cells co-transfected with G-protein alpha and EAAC1 assessed as increase in intracellular calcium level after 1 hr by fluorescence microplate reader).
Chain of Metabotropic glutamate receptor 7 (P35400 whole entry): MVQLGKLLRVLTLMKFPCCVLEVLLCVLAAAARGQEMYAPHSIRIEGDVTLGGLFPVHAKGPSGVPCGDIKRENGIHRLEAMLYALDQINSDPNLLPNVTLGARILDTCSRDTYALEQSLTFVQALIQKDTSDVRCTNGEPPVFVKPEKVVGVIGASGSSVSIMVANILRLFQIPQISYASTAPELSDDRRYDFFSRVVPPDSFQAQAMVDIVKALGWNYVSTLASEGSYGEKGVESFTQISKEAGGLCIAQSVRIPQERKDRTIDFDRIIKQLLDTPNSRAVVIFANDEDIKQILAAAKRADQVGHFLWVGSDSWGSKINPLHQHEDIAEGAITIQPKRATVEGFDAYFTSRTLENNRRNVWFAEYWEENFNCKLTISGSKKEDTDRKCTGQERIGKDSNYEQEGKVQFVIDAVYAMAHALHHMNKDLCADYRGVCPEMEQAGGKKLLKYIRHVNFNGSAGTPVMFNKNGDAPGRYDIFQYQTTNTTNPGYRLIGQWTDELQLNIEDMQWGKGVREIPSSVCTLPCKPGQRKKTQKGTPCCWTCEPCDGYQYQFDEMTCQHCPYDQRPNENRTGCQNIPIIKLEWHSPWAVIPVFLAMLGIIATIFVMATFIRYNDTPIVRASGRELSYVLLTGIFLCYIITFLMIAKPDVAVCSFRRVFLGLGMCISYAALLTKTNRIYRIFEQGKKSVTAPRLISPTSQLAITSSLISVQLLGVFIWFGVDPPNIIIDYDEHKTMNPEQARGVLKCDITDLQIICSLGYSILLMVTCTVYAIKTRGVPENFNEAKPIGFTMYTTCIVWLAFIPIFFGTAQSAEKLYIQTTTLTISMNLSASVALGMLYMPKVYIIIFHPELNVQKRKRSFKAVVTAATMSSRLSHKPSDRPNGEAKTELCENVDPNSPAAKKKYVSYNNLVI
Assay type: functional, cell-based
Summary of the method: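 Rat mGlu7 electroporated into HEK293 cells with a chimeric G-protein α subunit and EAAC1. Cells were grown 24 h on polyornithine in glutamate/glutamine-free medium, then loaded with Fluo-4 AM in HBSS with 2.5 mM probenecid for 1 h at 37 °C and washed. Agonist was added 20 s into recording, and fluorescence was read at ex 485/em 525 nm. Points were run in triplicate across a concentration series to give EC50.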

Row | Structure (SMILES) | EC50 [µM]
25 | N[C@@H](CCP(=O)(O)CCC(=O)O)C(=O)O | 89

The molecules below were run against Metabotropic glutamate receptor 4 (Rattus norvegicus) (UniProt P31423) (assay: Agonist activity at rat mGlu4 receptor expressed in HEK293 cells co-transfected with G-protein alpha and EAAC1 assessed as increase in intracellular inositol phosphate accumulation at 100 uM after 1 hr by scintillation counting).
Assay type: functional, cell-based

Row | Activity | Structure (SMILES)
26 | 33% | N[C@@H](CCP(=O)(O)C(CC(=O)O)CP(=O)(O)O)C(=O)O (some centres undefined)
27 | inactive | NC(CCP(=O)(O)CCCCC(=O)O)C(=O)O (centres undefined)
28 | inactive | C/C(=C\C(=O)O)C(O)P(=O)(O)CC[C@H](N)C(=O)O (some centres undefined)

Row | Structure (SMILES) | Activity
29 | NC(CP(=O)(O)CCC(=O)O)C(=O)O (centres undefined) | inactive
